Laboratory results: ChEMBL document CHEMBL2384977, “Synthesis and biological evaluation of novel styryl benzimidazole derivatives as probes for imaging of neurofibrillary tangles in Alzheimer's disease” (Bioorg Med Chem, 2013)

What was measured:
Brain [1] = assay: Drug uptake in white matter of alzheimer disease patient brain at 92.5 kBq after 1 hr by autoradiographic analysis; format: ADME, tissue-based; settings: human, in vitro
In short: (§1)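 Postmortem AD brain (person), 6 µm paraffin sections, deparaffinized in xylene and a graded ethanol series. Sections were incubated with the 125I tracer (92.5 kBq/100 µL) for 1 h at room temperature, then dipped in 50% EtOH for 2 h and rinsed in water. Imaging plates were exposed overnight. Adjacent sections were immunostained with AT8 (phospho-tau) and BC05 (Abeta1-42).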

Brain [2] = assay: Drug uptake in human brain at 92.5 kBq after 1 hr by autoradiographic analysis; format: ADME, tissue-based
Brain [3] = assay: Drug uptake in gray matter of alzheimer disease patient brain at 92.5 kBq after 1 hr by autoradiographic analysis; format: ADME, tissue-based; settings: human, in vitro; in short: as §1
Intestine [4] = assay: Biodistribution in ddY mouse intestine at 13.2 to 20.6 kBq, iv measured at 60 mins by gamma counting analysis; format: ADME, organism-based; settings: in vivo, 1 h
In short: (§2)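 Male ddY mice, 5 weeks old, received the 125I-labelled tracer (13.2–20.6 kBq) intravenously in the tail vein, in 100 µL saline containing ethanol. Animals were sacrificed at 2, 10, 30 and 60 min. Tissue radioactivity is expressed as %ID/g, mean (SD) of 5 animals.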

Spleen [5] = assay: Biodistribution in ddY mouse spleen at 13.2 to 20.6 kBq, iv measured at 60 mins by gamma counting analysis; format: ADME, organism-based; settings: in vivo, 1 h; in short: as §2
Pancreas [6] = assay: Biodistribution in ddY mouse pancreas at 13.2 to 20.6 kBq, iv measured at 60 mins by gamma counting analysis; format: ADME, organism-based; settings: in vivo, 1 h; in short: as §2
Heart [7] = assay: Biodistribution in ddY mouse heart at 13.2 to 20.6 kBq, iv measured at 60 mins by gamma counting analysis; format: ADME, organism-based; settings: in vivo, 1 h; in short: as §2
Lung [8] = assay: Biodistribution in ddY mouse lung at 13.2 to 20.6 kBq, iv measured at 60 mins by gamma counting analysis; format: ADME, organism-based; settings: in vivo, 1 h; in short: as §2
Stomach [9] = assay: Biodistribution in ddY mouse stomach at 13.2 to 20.6 kBq, iv measured per organ at 60 mins by gamma counting analysis; format: ADME, organism-based; settings: in vivo, 1 h
In short: (§3)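 Male ddY mice, 5 weeks old, were injected in the tail vein with the 125I tracer (13.2–20.6 kBq) in 100 µL saline containing ethanol. Sacrifice at 2, 10, 30 and 60 min. Stomach radioactivity is expressed as %ID per whole organ, mean (SD) of 5 animals.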

Brain [10] = assay: Biodistribution in ddY mouse brain at 13.2 to 20.6 kBq, iv measured at 60 mins by gamma counting analysis; format: ADME, organism-based; settings: in vivo, 1 h; in short: as §2
Blood [11] = assay: Biodistribution in ddY mouse blood at 13.2 to 20.6 kBq, iv measured at 60 mins by gamma counting analysis; format: ADME, organism-based; settings: in vivo, 1 h; in short: as §2
Liver [12] = assay: Biodistribution in ddY mouse liver at 13.2 to 20.6 kBq, iv measured at 10 mins by gamma counting analysis; format: ADME, organism-based; settings: in vivo; in short: as §2
Kidney [13] = assay: Biodistribution in ddY mouse kidney at 13.2 to 20.6 kBq, iv measured at 10 mins by gamma counting analysis; format: ADME, organism-based; settings: in vivo; in short: as §2
Intestine [14] = assay: Biodistribution in ddY mouse intestine at 13.2 to 20.6 kBq, iv measured at 10 mins by gamma counting analysis; format: ADME, organism-based; settings: in vivo; in short: as §2
Spleen [15] = assay: Biodistribution in ddY mouse spleen at 13.2 to 20.6 kBq, iv measured at 10 mins by gamma counting analysis; format: ADME, organism-based; settings: in vivo; in short: as §2
Pancreas [16] = assay: Biodistribution in ddY mouse pancreas at 13.2 to 20.6 kBq, iv measured at 10 mins by gamma counting analysis; format: ADME, organism-based; settings: in vivo; in short: as §2
Heart [17] = assay: Biodistribution in ddY mouse heart at 13.2 to 20.6 kBq, iv measured at 10 mins by gamma counting analysis; format: ADME, organism-based; settings: in vivo; in short: as §2
Lung [18] = assay: Biodistribution in ddY mouse lung at 13.2 to 20.6 kBq, iv measured at 10 mins by gamma counting analysis; format: ADME, organism-based; settings: in vivo; in short: as §2
Stomach [19] = assay: Biodistribution in ddY mouse stomach at 13.2 to 20.6 kBq, iv measured per organ at 10 mins by gamma counting analysis; format: ADME, organism-based; settings: in vivo; in short: as §3
Brain [20] = assay: Biodistribution in ddY mouse brain at 13.2 to 20.6 kBq, iv measured at 10 mins by gamma counting analysis; format: ADME, organism-based; settings: in vivo; in short: as §2
Blood [21] = assay: Biodistribution in ddY mouse blood at 13.2 to 20.6 kBq, iv measured at 10 mins by gamma counting analysis; format: ADME, organism-based; settings: in vivo; in short: as §2
Liver [22] = assay: Biodistribution in ddY mouse liver at 13.2 to 20.6 kBq, iv measured at 30 mins by gamma counting analysis; format: ADME, organism-based; settings: in vivo, 0.5 h; in short: as §2
Kidney [23] = assay: Biodistribution in ddY mouse kidney at 13.2 to 20.6 kBq, iv measured at 30 mins by gamma counting analysis; format: ADME, organism-based; settings: in vivo, 0.5 h; in short: as §2
Intestine [24] = assay: Biodistribution in ddY mouse intestine at 13.2 to 20.6 kBq, iv measured at 30 mins by gamma counting analysis; format: ADME, organism-based; settings: in vivo, 0.5 h; in short: as §2
Spleen [25] = assay: Biodistribution in ddY mouse spleen at 13.2 to 20.6 kBq, iv measured at 30 mins by gamma counting analysis; format: ADME, organism-based; settings: in vivo, 0.5 h; in short: as §2
Pancreas [26] = assay: Biodistribution in ddY mouse pancreas at 13.2 to 20.6 kBq, iv measured at 30 mins by gamma counting analysis; format: ADME, organism-based; settings: in vivo, 0.5 h; in short: as §2
Heart [27] = assay: Biodistribution in ddY mouse heart at 13.2 to 20.6 kBq, iv measured at 30 mins by gamma counting analysis; format: ADME, organism-based; settings: in vivo, 0.5 h; in short: as §2
Lung [28] = assay: Biodistribution in ddY mouse lung at 13.2 to 20.6 kBq, iv measured at 30 mins by gamma counting analysis; format: ADME, organism-based; settings: in vivo, 0.5 h; in short: as §2
Stomach [29] = assay: Biodistribution in ddY mouse stomach at 13.2 to 20.6 kBq, iv measured per organ at 30 mins by gamma counting analysis; format: ADME, organism-based; settings: in vivo, 0.5 h; in short: as §3
Brain [30] = assay: Biodistribution in ddY mouse brain at 13.2 to 20.6 kBq, iv measured at 30 mins by gamma counting analysis; format: ADME, organism-based; settings: in vivo, 0.5 h; in short: as §2
Blood [31] = assay: Biodistribution in ddY mouse blood at 13.2 to 20.6 kBq, iv measured at 30 mins by gamma counting analysis; format: ADME, organism-based; settings: in vivo, 0.5 h; in short: as §2
Liver [32] = assay: Biodistribution in ddY mouse liver at 13.2 to 20.6 kBq, iv measured at 60 mins by gamma counting analysis; format: ADME, organism-based; settings: in vivo, 1 h; in short: as §2
Kidney [33] = assay: Biodistribution in ddY mouse kidney at 13.2 to 20.6 kBq, iv measured at 60 mins by gamma counting analysis; format: ADME, organism-based; settings: in vivo, 1 h; in short: as §2
[34] = 1-Octanol-PBS buffer partition coefficient, log P of the compound at 0.37 MBq after 2 mins by gamma counting analysis; format: physicochemical
Brain [35] = assay: Ratio of drug level in ddY mouse brain at 13.2 to 20.6 kBq, iv measured at 2 mins to drug level in ddY mouse brain at 13.2 to 20.6 kBq, iv measured at 60 mins; format: ADME, organism-based; settings: in vivo
In short: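 Tail-vein injection of the 125I tracer (13.2–20.6 kBq, saline with ethanol) into male 5-week-old ddY mice. The ratio is brain uptake (%ID/g) at 2 min divided by brain uptake at 60 min, from groups of 5 animals.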

Brain [36] = assay: Biodistribution in ddY mouse brain at 13.2 to 20.6 kBq, iv measured at 2 mins by gamma counting analysis; format: ADME, organism-based; settings: in vivo; in short: as §2
Stomach [37] = assay: Biodistribution in ddY mouse stomach at 13.2 to 20.6 kBq, iv measured per organ at 2 mins by gamma counting analysis; format: ADME, organism-based; settings: in vivo; in short: as §3
Heart [38] = assay: Biodistribution in ddY mouse heart at 13.2 to 20.6 kBq, iv measured at 2 mins by gamma counting analysis; format: ADME, organism-based; settings: in vivo; in short: as §2
Lung [39] = assay: Biodistribution in ddY mouse lung at 13.2 to 20.6 kBq, iv measured at 2 mins by gamma counting analysis; format: ADME, organism-based; settings: in vivo; in short: as §2
Pancreas [40] = assay: Biodistribution in ddY mouse pancreas at 13.2 to 20.6 kBq, iv measured at 2 mins by gamma counting analysis; format: ADME, organism-based; settings: in vivo; in short: as §2
Spleen [41] = assay: Biodistribution in ddY mouse spleen at 13.2 to 20.6 kBq, iv measured at 2 mins by gamma counting analysis; format: ADME, organism-based; settings: in vivo; in short: as §2
Intestine [42] = assay: Biodistribution in ddY mouse intestine at 13.2 to 20.6 kBq, iv measured at 2 mins by gamma counting analysis; format: ADME, organism-based; settings: in vivo; in short: as §2
Kidney [43] = assay: Biodistribution in ddY mouse kidney at 13.2 to 20.6 kBq, iv measured at 2 mins by gamma counting analysis; format: ADME, organism-based; settings: in vivo; in short: as §2
Blood [44] = assay: Biodistribution in ddY mouse blood at 13.2 to 20.6 kBq, iv measured at 2 mins by gamma counting analysis; format: ADME, organism-based; settings: in vivo; in short: as §2
Liver [45] = assay: Biodistribution in ddY mouse liver at 13.2 to 20.6 kBq, iv measured at 2 mins by gamma counting analysis; format: ADME, organism-based; settings: in vivo; in short: as §2
Brain [46] = assay: Ratio of drug level in ddY mouse brain at 64.5 kBq, iv measured at 2 mins to drug level in ddY mouse brain at 64.5 kBq, iv measured at 60 mins; format: ADME, organism-based; settings: in vivo

## CN(C)c1ccc(/C=C/c2nc3ccc([125I])cc3[nH]2)cc1
Brain [1]
  Drug uptake: Not Active
Brain [2]
  Drug uptake: Not Active
Brain [3]
  Drug uptake: Active
Intestine [4]
  Drug uptake: 26.5 % ID/g
Spleen [5]
  Drug uptake: 1.42 % ID/g
Pancreas [6]
  Drug uptake: 0.89 % ID/g
Heart [7]
  Drug uptake: 1.12 % ID/g
Lung [8]
  Drug uptake: 1.39 % ID/g
Stomach [9]
  Drug uptake: 3.56 %ID
Brain [10]
  Drug uptake: 0.33 % ID/g
Blood [11]
  Drug uptake: 1.28 % ID/g
Liver [12]
  Drug uptake: 19.2 % ID/g
Kidney [13]
  Drug uptake: 7.28 % ID/g
Intestine [14]
  Drug uptake: 9.22 % ID/g
Spleen [15]
  Drug uptake: 3.69 % ID/g
Pancreas [16]
  Drug uptake: 3.31 % ID/g
Heart [17]
  Drug uptake: 3.46 % ID/g
Lung [18]
  Drug uptake: 3.98 % ID/g
Stomach [19]
  Drug uptake: 2.82 %ID
Brain [20]
  Drug uptake: 1.61 % ID/g
Blood [21]
  Drug uptake: 3.24 % ID/g
Liver [22]
  Drug uptake: 14.9 % ID/g
Kidney [23]
  Drug uptake: 4.32 % ID/g
Intestine [24]
  Drug uptake: 18.2 % ID/g
Spleen [25]
  Drug uptake: 2.66 % ID/g
Pancreas [26]
  Drug uptake: 1.67 % ID/g
Heart [27]
  Drug uptake: 2 % ID/g
Lung [28]
  Drug uptake: 2.2 % ID/g
Stomach [29]
  Drug uptake: 3.83 %ID
Brain [30]
  Drug uptake: 0.68 % ID/g
Blood [31]
  Drug uptake: 1.88 % ID/g
Liver [32]
  Drug uptake: 10.1 % ID/g
Kidney [33]
  Drug uptake: 2.26 % ID/g
[34]
  logP at 2 min: 2.23
Brain [35]
  Ratio: 9.94
Brain [36]
  Drug uptake: 3.28 % ID/g
Stomach [37]
  Drug uptake: 1.67 %ID
Heart [38]
  Drug uptake: 8.56 % ID/g
Lung [39]
  Drug uptake: 7.39 % ID/g
Pancreas [40]
  Drug uptake: 5.4 % ID/g
Spleen [41]
  Drug uptake: 3.48 % ID/g
Intestine [42]
  Drug uptake: 3.11 % ID/g
Kidney [43]
  Drug uptake: 11.7 % ID/g
Blood [44]
  Drug uptake: 3.83 % ID/g
Liver [45]
  Drug uptake: 17.4 % ID/g

## CN(C)c1ccc(/N=N/c2nc3ccc(OCCOCCOCC[18F])cc3s2)cc1
Brain [46]
  Ratio: 1.69
